We go through 42 compounds from ChEMBL document CHEMBL4251623, “Synthesis and evaluation of 2-(3-arylureido)pyridines and 2-(3-arylureido)pyrazines as potential modulators of Aβ-induced mitochondrial dysfunction in Alzheimer's disease” (Eur J Med Chem, 2018).

The species entered for data set [1] is Mus musculus. The data set can be described thus: Inhibition of amyloid beta (1 to 42)-induced mPTP opening in mouse HT22 cells assessed as reduction in mitochondrial membrane potential loss by measuring green to red fluorescence ratio at 5 uM preincubated for 10 mins followed by amyloid beta (1 to 42) addition and measured every 1 hr for 3 hrs by JC1 staining based fluorescence assay relative to control. The data set is classed as cell-based. Also on record: scale not given: the % may be the effect or the level left. In short, it runs like this:
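HT-22 cells (30,000/well) were seeded one day before and loaded with 7.5 µM final JC-1 in phenol red-free Opti-MEM for 1 h 15 min at 37 °C, then washed with PBS. Compound (5 µM) was added for 10 min at 37 °C, then Aβ1-42 (5 µM). Red (ex/em 530/580 nm) and green (485/530 nm) fluorescence were read hourly for 3 h. Green/red ratio was expressed versus Aβ alone (100%), as mean of duplicates.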

Another data set deals with HT-22. Briefly: Toxicity in mouse HT22 cells assessed as ATP production level at 5 uM after 7 hrs by luciferase based assay relative to control. The data set is classed as cell-based. The conditions noted are these: ht-22, 7 h. In short, it runs like this: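 HT-22 cells (10,000/well, seeded the day before; DMEM, 10% FBS, 37 °C, 5% CO2) were exposed to compound (5 µM per footnote) without Aβ for 7 h at 37 °C. Cells were lysed in 1% Triton X-100/TBST, equal protein (BCA) was taken, and ATP was measured with a luciferase kit. Result is % ATP production relative to vehicle; mean of duplicates.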

The species entered for data set [2] is Mus musculus. Briefly: Inhibition of amyloid beta (1 to 42)-induced mPTP opening in mouse HT22 cells assessed as protection against amyloid beta (1 to 42)-induced deterioration of ATP production by measuring ATP recovery at 5 uM preincubated for 10 mins followed by amyloid beta (1 to 42) addition and measured after 7 hrs relative to control. The data set is classed as cell-based. Also on record: scale not given: the % may be the effect or the level left. In short, it runs like this:
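HT-22 cells (10,000/well, seeded the day before) got compound for 10 min at 37 °C, then Aβ1-42; per footnote, both were at 5 µM. After 7 h at 37 °C, cells were washed, lysed in 1% Triton X-100/TBST and protein-normalized by BCA. ATP was measured with a luciferase kit. Aβ-injured level was set to 0 and vehicle to 100% recovery; mean of duplicates.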

A short description of data set [3]: Cytotoxicity against mouse HT22 cells assessed as cell viability at 5 uM after 24 hrs by MTT assay relative to control. The conditions noted are these: read-out: Activity. In kind it is cell-based, HT-22. In short, it runs like this:
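HT-22 cells (5000/well) got compound at 5 µM for 24 h at 37 °C. MTT was added for 2 h, then solubilizer (10% Triton X-100 in isopropanol, 0.1 M HCl) for 1 h at room temperature. Absorbance was read at 570 nm, vehicle-subtracted, and expressed as % viability; mean of duplicates.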
In general terms: Tetrazolium assays rely on reduction of a dye to a coloured formazan, in cell work by metabolically active cells.

Data set [4] is filed under the species Mus musculus. The data set can be described thus: Inhibition of amyloid beta (1 to 42)-induced mPTP opening in mouse HT22 cells assessed as neuroprotective activity against amyloid beta (1 to 42)-induced toxicity at 5 uM measured after 24 hrs by MTT assay relative to control. The data set is classed as cell-based. In short, it runs like this: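 HT-22 cells (5000/well) were pretreated with compound for 10 min, then Aβ1-42 was added, both at 5 µM, for 24 h at 37 °C. Viability was read by MTT (2 h; acidic Triton/isopropanol solubilization; A570). Aβ-treated viability was set to 0 and vehicle to 100% protection; mean of duplicates.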

As for `O=C(Nc1ccccc1F)Nc1ncccc1OCc1cccc(Cl)c1`, the Activity in the data set filed under Mus musculus [1] worked out at 11%; in the data set on HT-22, 104%; in the data set listed under Mus musculus [2], 43%. The viability at 24 h, 5 µM in data set [3] stood at 115%. Moreover, the percent protection against Aβ1-42 toxicity in the data set filed under Mus musculus [4] is 67%.
Turning to `O=C(Nc1cccc(F)c1)Nc1ncccc1OCc1cccc(Cl)c1`, the Activity in the data set filed under Mus musculus [1] stood at 13%; with HT-22, 99%; in the data set filed under Mus musculus [2] it was 69%. In addition, the viability at 24 h, 5 µM in data set [3] was found to be 91%. For the same compound, in the data set filed under Mus musculus [4], the percent protection against Aβ1-42 toxicity came to 38%.
Take `O=C(Nc1ccc(Cl)c(Cl)c1)Nc1ncccc1OCc1cccc(Cl)c1`: the Activity in the data set listed under Mus musculus [1] is 10%.
Take `O=C(Nc1cccc(F)c1)Nc1ncccc1OCc1ccccc1Cl`: the Activity was 32% in the data set filed under Mus musculus [1], 106% in the data set with HT-22 and 78% in the data set filed under Mus musculus [2]. The viability at 24 h, 5 µM in data set [3] is 86%. In addition, in the data set listed under Mus musculus [4], the percent protection against Aβ1-42 toxicity turned out to be 14%.
For the compound `NC(=O)CN1CCCC1=O` [PIRACETAM], the Activity came to 88% with HT-22 and 127% in the data set listed under Mus musculus [2]. Moreover, the percent protection against Aβ1-42 toxicity in the data set filed under Mus musculus [4] was found to be 29%.
As to `O=C(Nc1ccccc1F)Nc1ncccc1OCc1cccc(F)c1`, the Activity in the data set listed under Mus musculus [1] worked out at 23%.
In the case of `Cc1ccc(NC(=O)Nc2ncccc2OCc2cccc(Cl)c2)cc1`, the Activity stood at 26% in the data set listed under Mus musculus [1], 108% with HT-22 and 54% in the data set filed under Mus musculus [2]. The viability at 24 h, 5 µM in data set [3] was 95%. Moreover, the percent protection against Aβ1-42 toxicity in the data set filed under Mus musculus [4] came to 17%.
For `O=C(Nc1ccccc1)Nc1ncccc1OCc1cccc(Cl)c1`, the figures for the Activity in the data set filed under Mus musculus [1], with HT-22 and in the data set listed under Mus musculus [2] were 14%, 109% and 90%, respectively. Besides, the viability at 24 h, 5 µM in data set [3] turned out to be 98%. In addition, the percent protection against Aβ1-42 toxicity in the data set listed under Mus musculus [4] was found to be 31%.
As to `Cc1ccc(NC(=O)Nc2ncccc2OCc2cccc(F)c2)cc1`, in the data set listed under Mus musculus [1], the Activity came to 22%.
`O=C(Nc1ccc(C(F)(F)F)cc1)Nc1ncccc1OCc1cccc(F)c1`: in the data set listed under Mus musculus [1], the Activity came to 23%.
Take `O=C(Nc1cccc(F)c1)Nc1ncccc1OCc1cccc(F)c1`: in the data set filed under Mus musculus [1], the Activity was 34%.
The same measure, in the same setting: the figure for `Cc1ccc(NC(=O)Nc2nccnc2OCc2cccc(F)c2)cc1` is 96%; for `O=C(Nc1cccc(F)c1)Nc1nccnc1OCc1ccccc1` it is 111%.
`O=C(Nc1ccccc1F)Nc1ncccc1OCc1ccccc1`: the Activity in the data set filed under Mus musculus [1] came to 69%.
Regarding `O=C(Nc1cccc(Cl)c1)Nc1ncccc1OCc1ccccc1Cl`, the Activity amounted to 25% in the data set listed under Mus musculus [1], 124% in the data set on HT-22 and 91% in the data set listed under Mus musculus [2]. The viability at 24 h, 5 µM in data set [3] was 84%. For the same compound, in the data set listed under Mus musculus [4], the percent protection against Aβ1-42 toxicity was determined as 21%.
For the compound `O=C(NCc1ccccc1)Nc1nccnc1OCc1cccc(F)c1`, the Activity in the data set filed under Mus musculus [1] amounted to 69%.
For the compound `O=C(Nc1cccc(Cl)c1)Nc1ncccc1OCc1ccc(Cl)cc1`, the Activity in the data set listed under Mus musculus [1] is 46%.
Consider `Cc1ccc(NC(=O)Nc2ncccc2OCc2ccccc2Cl)cc1`, for which, in the data set filed under Mus musculus [1], the Activity came to 22%.
On the same count and under the same terms, the figure for `O=C(Nc1ccccc1F)Nc1ncccc1OCc1ccc(F)cc1` is 27%.
As to `O=C(Nc1ccc(Cl)c(Cl)c1)Nc1ncccc1OCc1ccccc1`, the Activity in the data set listed under Mus musculus [1] was 19%.
As for `O=C(Nc1ncccc1OCc1cccc(Cl)c1)Nc1cccc2ccccc12`, the Activity in the data set listed under Mus musculus [1] amounted to 106%.
Consider `O=C(Nc1ccc(Cl)c(Cl)c1)Nc1ncccc1OCc1ccccc1Cl`, for which the Activity in the data set listed under Mus musculus [1] was 36%; in the data set on HT-22 it was 123%. In addition, the viability at 24 h, 5 µM in data set [3] is 60%.
As for `O=C(Nc1ccccc1F)Nc1ncccc1OCc1ccc(Cl)cc1`, the Activity in the data set filed under Mus musculus [1] stood at 27%.
For the compound `O=C(Nc1cccc(Cl)c1)Nc1ncccc1OCc1ccc(F)cc1`, the Activity in the data set listed under Mus musculus [1] was found to be 91%.
Turning to `O=C(Nc1ccccc1)Nc1ncccc1OCc1ccccc1Cl`, the Activity in the data set filed under Mus musculus [1] was determined as 80%.
Same read-out and setting: the figure for `O=C(Nc1ccc(C(F)(F)F)cc1)Nc1ncccc1OCc1ccc(Cl)cc1` is 91%; for `O=C(Nc1ccc(Cl)c(Cl)c1)Nc1ncccc1OCc1cccc(F)c1` it is 35%.
As for `O=C(Nc1ccccc1F)Nc1ncccc1OCc1ccccc1Cl`, the Activity in the data set filed under Mus musculus [1] was 38%.
`O=C(Nc1cccc(Cl)c1)Nc1ncccc1OCc1cccc(Cl)c1`: the Activity in the data set filed under Mus musculus [1] came out at 55%.
In the case of `O=C(NCc1ccccc1)Nc1ncccc1OCc1cccc(F)c1`, in the data set listed under Mus musculus [1], the Activity amounted to 9%.
On to `O=C(Nc1cccc(F)c1)Nc1ncccc1OCc1ccc(F)cc1`, for which, in the data set filed under Mus musculus [1], the Activity was found to be 18%.
As for `O=C(Nc1ncccc1OCc1ccc(Cl)cc1)Nc1cccc2ccccc12`, the Activity in the data set filed under Mus musculus [1] turned out to be 52%.
Regarding `Cc1ccc(NC(=O)Nc2ncccc2OCc2ccc(Cl)cc2)cc1`, the Activity in the data set filed under Mus musculus [1] is 44%.
For the compound `O=C(Nc1cccc(F)c1)Nc1ncccc1OCc1ccccc1`, the Activity in the data set listed under Mus musculus [1] amounted to 13%.
Regarding `O=C(Nc1ccc(C(F)(F)F)cc1)Nc1ncccc1OCc1cccc(Cl)c1`, the Activity in the data set filed under Mus musculus [1] turned out to be 27%.
On the same count and under the same terms, as for `O=C(Nc1cccc(F)c1)Nc1ncccc1OCc1ccc(Cl)cc1`, the figure is 15%.
On the same count and under the same terms, the figure for `O=C(Nc1cccc(F)c1)Nc1nccnc1OCc1cccc(F)c1` is 98%; for `O=C(Nc1ccccc1)Nc1ncccc1OCc1cccc(F)c1` it is 23%.
`O=C(Nc1ccc(Cl)c(Cl)c1)Nc1ncccc1OCc1ccc(Cl)cc1`: the Activity in the data set listed under Mus musculus [1] was 47%.
As for `O=C(Nc1ccccc1F)Nc1nccnc1OCc1ccccc1`, the Activity in the data set listed under Mus musculus [1] was determined as 123%.
`O=C(Nc1ncccc1OCc1ccccc1Cl)Nc1cccc2ccccc12`: the Activity in the data set listed under Mus musculus [1] stood at 77%.
Take `O=C(Nc1ccc(Cl)c(Cl)c1)Nc1nccnc1OCc1cccc(F)c1`: in the data set filed under Mus musculus [1], the Activity was determined as 101%.
